# Arr AP2 block: human beta-arrestin and AP2 interaction inhibition; inhibition, % at 10 µM; hit rate 0.31% among 340,000; FITC-arrestin peptide / GST-AP2 beads, flow cytometry; AP2 beta2 appendage carries R879A mutation;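 active = inhibition above a set limit, near 3 SD of compounds lacking own fluorescence, cut at about 54% in these data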;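 also: plate controls were DMSO wells for no effect and 5 µM unlabelled arrestin peptide for full effect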
#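 Measured by: flow cytometry, FL1 (488/535 nm); Material: AP2 appendage R879A on GSH beads; Evaluation: percent response; Timing: pre-incubation 12 min, peptide binding 1 h, room temperature; Also added: 50 nM FITC-arrestin peptide; Medium: PBS with 0.05% Tween 20 and 0.1% BSA.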
# MT1-MMP act inh: inhibitors of human MT1-MMP activation | P50281 | HT1080 RFP-PRO-GFP cells, GFP/RFP ratio fluorescence, overnight; percent of plate control window, DMSO zero | GFP/RFP ratio change, % at 20 µM | hit rate 0.061% among 360,000;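 active = GFP/RFP ratio change of at least 30% with cell ATP level not reduced by more than half and red fluorescence within 50% of control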
#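 system = RFP-PRO-GFP reporter HT1080 cells | dosing = 20 µM single dose, 1% DMSO | timing = overnight cell settling, then overnight compound exposure, 37 °C, 5% CO2 | read-out basis = GFP/RFP fluorescence ratio | controls = DMSO and RFP-L50D-GFP cell wells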
# SKN-1 block: inhibitors of C. elegans SKN-1 | hit rate 0.49% among 360,000 | inhibition, % at 21.8 µM | C. elegans VP596 Pgst-4::GFP/RFP ratio, acrylamide-induced, 24 h;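 active = interference check ratio from 0.5 to 1.5 plus GFP to RFP signal ratio inhibition reaching or exceeding a fixed threshold, cut at about 30% in these data, passing the limit was not always enough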
# TbMetRS inhib: blocks T. brucei methionyl-tRNA synthetase activity | purified T. brucei MetRS, ATP depletion, Kinase-Glo luminescence | inhibition, % at 11.9 µM | hit rate 0.4% among 360,000;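 active = inhibition above a per-plate cutoff of the control wells' mean inhibition plus 3 SD, cut at about 5.5% in these data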;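 also: 0% = DMSO wells median and 100% = median of wells with control inhibitor compound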
#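 Material – parasite MetRS enzyme · Medium – HEPES-MgCl2-KCl buffer plus DTT, spermine, BSA, pyrophosphatase · Reagent – ATP, methionine and E. coli bulk tRNA substrates · Times – 15 min enzyme-compound preincubation, 2 h reaction, 10 min detection, 25 °C · Measured by – luminescence of leftover ATP · Evaluation – percent inhibition relative to median high and low control wells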
# Rin1 Abl inh: inhibitors of human Rin1-Abl protein interaction; TR-FRET Rin1/Abl binding, biochemical; inhibition, % at 7.35 µM; hit rate 0.4% among 360,000; AID 588664; in the data active = inhibition above about 5%, passing the limit was not always enough
# Arr-AP2 CP1: human beta-arrestin and AP2 interaction inhibition, cherry pick; shares compounds with Arr AP2 block; GST-AP2 beads, FITC arrestin peptide binding, flow cytometry; GST-fused beta2-adaptin appendage, R879A mutant; inhibition, % at 10 µM; hit rate 2% among 1,300;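 active = inhibition above a set limit, roughly 3 SD of non-fluorescent compound noise, cut at about 38% in these data; inactive = inhibition at or below that limit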;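 also: loss of bead fluorescence from 50 nM FITC arrestin peptide bound to appendage; 0% = negative control wells and 100% = excess unlabelled arrestin peptide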
# GST GSH counter: GST-GSH bead binding interference, counter-screen; GST-fluorescein binding to GSH beads, fluorescence; AID 588338; shares compounds with Arr AP2 block; inhibition, % at 10 µM; hit rate 2% among 1,300;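 active = inhibition above 50%, about 3 SD of the inhibition seen with non-fluorescent compounds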;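 also: fluorescein maleimide labelled GST captured on 4 micron glutathione beads; higher means more loss of bead fluorescence from quenching or blocked binding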
# Numbers without * were called inactive; . = not tested or not shown. Compounds with a hit are over-represented: about 1.6% of the library has one in this group of screens.
SMILES,Arr AP2 block,MT1-MMP act inh,SKN-1 block,TbMetRS inhib,Rin1 Abl inh,Arr-AP2 CP1,GST GSH counter
CC(Oc1cccc(Cl)c1)C(=O)Nc1cc(S(=O)(=O)N2CCOCC2)ccc1N1CCCC1 (stereo not given),62*,-6,-7,-1,-1,2,1
COc1cccc(C2C(C#N)=C(N)OC(C(C)(C)C)=C2C#N)c1 (stereo not given),93*,-1,14,0,0,-8,-6
N#C/C(=C\c1ccc(-c2ccccc2C(=O)O)o1)c1nc2ccccc2[nH]1,-9,-131,5,0,-1,.,.
CC(C)c1ccccc1NS(=O)(=O)N(C)C,-1,-2,6,0,0,.,.
O=C(NCC1CCCO1)c1cc(-c2ccccc2)nc2ccc(Br)cc12 (stereo not given),54*,6,1,0,-16,1,-5
COc1ccccc1Nc1nc2c(C)cccc2cc1C#N,57*,-12,-6,-1,-5,-3,9
CN(C)C(CNC(=O)CCNS(=O)(=O)c1ccccc1C(F)(F)F)c1ccccc1 (stereo not given),58*,-1,-4,0,1,10,-4
COCc1cn(-c2nc3ccccc3s2)nn1,.,2,17,1,.,.,.
CCOC(=O)C1=C(COC(=O)COc2ccc(C(C)=O)cc2)NC(=O)NC1C (stereo not given),-2,10,19,0,-1,5,1
COc1ccc(NC(=O)c2ccc(Cc3ccc(C)cc3)o2)cc1,23,0,5,0,1,.,.
Oc1c(CNc2ccccc2)cc(COCc2ccccc2)c2cccnc12,55*,3,-4,0,-2,4,1
COc1ccc(C(O)c2nc(-c3cccc4cccnc34)cs2)cc1 (stereo not given),.,0,11,0,0,.,.
Cc1cc(OCC(=O)Nc2nccs2)c2c(C)cc(=O)oc2c1,60*,2,5,1,-1,2,-1
COc1ccc(C(=O)C2CCCN(Cc3cn[nH]c3-c3ccc(F)cc3)C2)cc1OC (stereo not given),10,-1,0,-1,2,.,.
CCCCCc1nc2sc3c(c2c(=O)n1N)CCC3,97*,-2,-1,0,-2,-6,-3
CC1CCCN(C(=O)CN2CCC(c3nc4ccc(Cl)cc4[nH]3)CC2)C1 (stereo not given),-8,3,-1,4,-2,.,.
Cc1cccc(C(=O)Nc2c3c(nn2C(C)(C)C)CS(=O)(=O)C3)c1,61*,1,-20,0,0,-3,-3
CCN(CC)C(=O)c1cccc(NC(=O)C2=COCCO2)c1,68*,2,-6,0,0,-12,-5
Cc1cc(NC(=O)COC(=O)C2CSC3(C)CCC(=O)N23)ccc1Br (stereo not given),-8,5,3,0,-1,-9,5
CCN(C[C@H]1N[C@@](C)(C(=O)OC)[C@H]2C(=O)N(Cc3ccccc3)C(=O)[C@@H]12)C(=O)c1ccccc1,57*,3,12,-2,-2,2,-4
COc1cc(Cl)c(C)cc1NC(=O)COC(=O)c1ccc(CN2CCCC2=O)cc1,65*,4,-15,0,4,-1,1
COCCNc1nc(Nc2ccc(C#N)cc2)c2sccc2n1,.,1,7,0,-5,.,.
Cc1noc(C)c1CSc1ncnc2sc(C)c(C)c12,105*,3,2,0,0,-7,2
COc1cc(Cl)c(C)cc1NC(=O)c1ccc(S(C)(=O)=O)cc1,55*,-2,-15,0,-2,-5,-10
CN(Cc1cnc2nc(N)nc(N)c2n1)c1ccc(C(=O)NC(CCC(=O)O)C(=O)O)c2ccccc12 (stereo not given),-3,-12,12,0,4,.,.
SMILES,Arr AP2 block,MT1-MMP act inh,SKN-1 block,TbMetRS inhib,Rin1 Abl inh,Arr-AP2 CP1,GST GSH counter
CCCCN(CCCNC(=S)NCCCc1cnc[nH]1)c1ccc(Br)cn1,.,3,3,0,3,.,.
Cc1ccccc1NC(=O)Nc1cnccn1,15,-2,9,0,-3,6,-6
CSc1nc2c(c(=O)n1Cc1ccccc1)SC(C)C2 (stereo not given),56*,-8,9,-1,1,-5,-2
CCS(=O)(=O)N1CCN(Cc2c[nH]c3ccccc23)CC1,12,0,5,1,-3,.,.
COc1ccc(NC(=O)CN(C)C(=O)C(NC(=O)c2ccco2)C(C)C)cc1 (stereo not given),61*,-1,5,0,1,0,-2
O=S(=O)(c1cccc(-c2cn3cccnc3n2)c1)N1CCCCCC1,61*,-1,4,0,1,-1,-4
Cc1ccsc1CN(C)CC(=O)N(C)CC(=O)Nc1c(Cl)cccc1Cl,.,0,1,0,-2,.,.
C/C(=N\NC(=O)Nc1ccccc1)c1ccc2ccccc2c1,93*,-4,7,-1,-1,-6,-1
CC1CN(C(=O)c2ccc(NS(=O)(=O)c3ccc(F)c(F)c3)cc2)CC(C)O1 (stereo not given),56*,2,-8,0,1,-1,-11
CCCS(=O)(=O)NC(=O)C1(C)CCCN(C(=O)c2cc(F)cc(F)c2)C1 (stereo not given),.,0,6,0,0,.,.
O=C(NCCCN1CCCC1=O)c1cc(=O)c2ccccc2o1,74*,-4,14,0,2,4,1
CCOc1ccc2[nH]c3c(N4CCc5ccccc5C4)ncnc3c2c1,10,11,12,2,0,.,.
CCOC(=O)C1=C(COC(=O)c2ccccc2OC)NC(=O)NC1C (stereo not given),17,2,11,-1,2,.,.
CCN1/C(=C/C(C)=C/c2sc3ccccc3[n+]2CC)Sc2ccccc21,86*,32,96,-3,-20,71*,48
CCCCCCc1cc2cc(-c3nnc(-c4ccccc4OC)o3)c(=O)oc2cc1O,3,-498,33,-1,-2,.,.
Cc1cc(C)nc(NS(=O)(=O)c2ccc(NS(=O)(=O)c3ccccc3)cc2)n1,28,6,-2,-1,0,.,.
Cn1cc(Cc2ccccc2)c(=O)c(Cc2ccccc2)c1,-2,3,1,0,2,.,.
Cc1c(NS(=O)(=O)c2cccc(C(=O)NCc3ccco3)c2)c(=O)n(-c2ccccc2)n1C,95*,-5,-7,0,4,6,-9
Cc1cc(C(=O)OCC(=O)NCCc2ccccc2)c2ccccc2n1,54*,2,-16,0,-1,4,1
CC(NS(=O)(=O)c1ccc(Br)cc1F)[C@H](O)c1ccccc1 (stereo not given in full),.,1,2,0,-4,.,.
Cn1c(N)c(C(=O)COC(=O)c2cccs2)c(=O)n(C)c1=O,17,0,4,-1,-5,1,2

# Screens: PubChem BioAssay, several laboratories
